{
  "source": "ChEMBL document CHEMBL6114938",
  "about": "“Design, synthesis, and biological evaluation of pyrazole-ciprofloxacin hybrids as antibacterial and antibiofilm agents against Staphylococcus aureus” (RSC Med Chem, 2025)",
  "key": {"[1]": {"tested_on": "Staphylococcus aureus", "experiment": "Antibacterial activity against methicillin-resistant Staphylococcus aureus assessed as inhibition of bacterial growth", "assay_type": "functional"}, "[2]": {"tested_on": "Mycobacterium tuberculosis", "experiment": "Antimycobacterial activity against Mycobacterium tuberculosis H37Ra ATCC 25177 assessed as inhibition of bacterial growth incubated for 10 days by liquid broth microdilution method", "assay_type": "functional", "details": "H37Ra ATCC 25177, 240 h, time 10 day", "outline": "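Log-phase H37Ra (OD₆₀₀ 0.4–0.6) was grown in 7H9 with D-pantothenic acid, amino acids, 0.2% glycerol, 0.05% Tween 80 and 10% ADS, then diluted to OD₆₀₀ 0.005 (1.0×10⁶ CFU/ml). Compounds were two-fold serially diluted in 7H9, and plates were incubated for 10 days at 37 °C in 5% CO₂. MIC was the lowest concentration without visible turbidity.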"}, "[3]": {"tested_on": "Pseudomonas aeruginosa", "experiment": "Antibacterial activity against Pseudomonas aeruginosa PAO1 ATCC 15692 assessed as inhibition of bacterial growth incubated for 18 to 24 hrs by two-fold serial dilution method", "assay_type": "functional", "details": "time 18-24 hrs", "outline": "(§1)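 Broth microdilution in cation-adjusted Mueller Hinton broth with two-fold serial dilutions. Inoculum came from overnight cultures on Mueller Hinton agar, set to OD600 0.08-0.1 and diluted 100-fold, then added 1:1 to the compound wells. Plates were incubated at 37 °C for 18-24 h and read visually. MIC is the lowest concentration with no turbidity.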"}, "[4]": {"tested_on": "Staphylococcus aureus", "experiment": "Antibacterial activity against Staphylococcus aureus ATCC 29213 assessed as inhibition of bacterial growth incubated for 18 to 24 hrs by two-fold serial dilution method", "assay_type": "functional", "details": "time 18-24 hrs", "outline": "as §1"}, "[5]": {"tested_on": "Staphylococcus aureus", "experiment": "Antibacterial activity against one-step ciprofloxacin resistant mutant of Staphylococcus aureus ATCC 29213 assessed as inhibition of bacterial growth by liquid broth microdilution assay", "assay_type": "functional", "outline": "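One-step ciprofloxacin-resistant mutants were raised by plating log-phase cells adjusted to 10¹⁰ CFU/ml on ciprofloxacin-containing Mueller-Hinton agar for 48 h at 37 °C, then passaging picked colonies on ciprofloxacin plates. Mutants with a more than eightfold rise in ciprofloxacin MIC were kept. MIC was read by broth microdilution: two-fold dilutions in cation-adjusted MHB, and inoculum of OD₆₀₀ 0.08–0.1 diluted hundredfold. Plates ran 18–24 h at 37 °C, and MIC was the lowest concentration with no visible turbidity.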"}, "[6]": {"experiment": "Cytotoxicity against human HepG2 cells assessed as reduction in cell viability incubated for 48 hrs by MTT assay", "assay_type": "toxicity, cell-based", "outline": "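MTT viability assay in HepG2 cells seeded at 1000-4000 per well and allowed to adhere overnight. Compounds were tested at 1000-0.78 µg/mL for 48 h in fresh medium. MTT 0.5 mg/mL was added for 4 h at 37 °C, formazan was dissolved in DMSO, and absorbance was read at 570 nm.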"}, "[7]": {"tested_on": "Staphylococcus aureus", "experiment": "Antibiofilm activity against Staphylococcus aureus ATCC 29213 assessed as inhibition of biofilm formation incubated for 24 hrs by crystal violet staining based analysis", "assay_type": "functional", "outline": "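Biofilm formation assay with inoculum at OD600 0.015 from overnight culture. Twelve two-fold dilutions (128 to 0.06 µg/ml) were made in MHB with 2% sucrose in flat-bottom polystyrene wells and incubated at 37 °C for 24 h. Wells were washed with PBS pH 7.4, fixed with methanol, stained with 0.1% crystal violet, eluted with 95% ethanol and read at A595. MBIC50 is the lowest concentration giving ≥50% inhibition versus untreated culture.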"}, "[8]": {"tested_on": "Staphylococcus aureus", "experiment": "Potency index, ratio of ciprofloxacin MIC to test compound MIC for antibacterial activity against Staphylococcus aureus ATCC 29213", "assay_type": "functional"}},
  "data": [
    {"smiles": "COc1cc(OC)c(-c2cc(-c3cn(-c4ccccc4)nc3-c3ccccc3)[nH]c(=N)n2)cc1OC", "values": [
      {"measurement": "MIC", "setting": "[1]", "value": 521, "unit": "µM"}
    ]},
    {"smiles": "Cc1cc(-c2ccn(-c3ccc(NC(=O)CN4CCN(c5cc6c(cc5F)c(=O)c(C(=O)O)cn6C5CC5)CC4)cc3)n2)ccc1F", "values": [
      {"measurement": "MIC", "setting": "[2]", "value": 4, "unit": "µg/mL"},
      {"measurement": "MIC", "setting": "[3]", "value": 128, "unit": "µg/mL"},
      {"measurement": "MIC", "setting": "[4]", "value": 16, "unit": "µg/mL"}
    ]},
    {"smiles": "O=C(CN1CCN(c2cc3c(cc2F)c(=O)c(C(=O)O)cn3C2CC2)CC1)Nc1ccc(-n2ccc(-c3cccc(Cl)c3)n2)cc1", "values": [
      {"measurement": "MIC", "setting": "[2]", "value": 8, "unit": "µg/mL"},
      {"measurement": "MIC", "setting": "[3]", "value": 64, "unit": "µg/mL"},
      {"measurement": "MIC", "setting": "[4]", "value": 8, "unit": "µg/mL"}
    ]},
    {"smiles": "O=C(CN1CCN(c2cc3c(cc2F)c(=O)c(C(=O)O)cn3C2CC2)CC1)Nc1ccc(-n2ccc(-c3ccc4c(c3)OCO4)n2)cc1", "values": [
      {"measurement": "MIC", "setting": "[2]", "value": 32, "unit": "µg/mL"},
      {"measurement": "MIC", "setting": "[5]", "value": 32, "unit": "µg/mL"},
      {"measurement": "MIC", "setting": "[3]", "value": 64, "unit": "µg/mL"},
      {"measurement": "CC50 at 48 h", "setting": "[6]", "value": "> 1000", "unit": "µg/mL"},
      {"measurement": "MBIC50", "setting": "[7]", "value": 1.84, "unit": "µg/mL"},
      {"measurement": "MIC", "setting": "[4]", "value": 0.5, "unit": "µg/mL"}
    ]},
    {"smiles": "O=C(CN1CCN(c2cc3c(cc2F)c(=O)c(C(=O)O)cn3C2CC2)CC1)Nc1ccc(-n2ccc(-c3ccc(F)cc3)n2)cc1", "values": [
      {"measurement": "MIC", "setting": "[2]", "value": 1, "unit": "µg/mL"},
      {"measurement": "MIC", "setting": "[5]", "value": 8, "unit": "µg/mL"},
      {"measurement": "MIC", "setting": "[3]", "value": 32, "unit": "µg/mL"},
      {"measurement": "CC50 at 48 h", "setting": "[6]", "value": "> 1000", "unit": "µg/mL"},
      {"measurement": "MBIC50", "setting": "[7]", "value": 2.7, "unit": "µg/mL"},
      {"measurement": "MIC", "setting": "[4]", "value": 0.125, "unit": "µg/mL"},
      {"measurement": "Ratio", "setting": "[8]", "value": 2}
    ]},
    {"smiles": "O=C(O)c1ccc(-c2nn(-c3ccc(C(F)(F)F)cc3)cc2CNc2ccc(Br)c(C(F)(F)F)c2)cc1", "values": [
      {"measurement": "MIC", "setting": "[1]", "value": "< 1", "unit": "µg/mL"}
    ]},
    {"smiles": "O=C(CN1CCN(c2cc3c(cc2F)c(=O)c(C(=O)O)cn3C2CC2)CC1)Nc1ccc(-n2ccc(-c3ccc(Cl)cc3)n2)cc1", "values": [
      {"measurement": "MIC", "setting": "[2]", "value": 64, "unit": "µg/mL"},
      {"measurement": "MIC", "setting": "[3]", "value": 128, "unit": "µg/mL"},
      {"measurement": "MIC", "setting": "[4]", "value": 1, "unit": "µg/mL"}
    ]},
    {"smiles": "O=C(CN1CCN(c2cc3c(cc2F)c(=O)c(C(=O)O)cn3C2CC2)CC1)Nc1ccc(-n2ccc(-c3cc4ccccc4o3)n2)cc1", "values": [
      {"measurement": "MIC", "setting": "[2]", "value": 2, "unit": "µg/mL"},
      {"measurement": "MIC", "setting": "[3]", "value": 32, "unit": "µg/mL"},
      {"measurement": "MIC", "setting": "[4]", "value": 1, "unit": "µg/mL"}
    ]},
    {"smiles": "Cc1ccc(-c2ccn(-c3ccc(NC(=O)CN4CCN(c5cc6c(cc5F)c(=O)c(C(=O)O)cn6C5CC5)CC4)cc3)n2)cc1", "values": [
      {"measurement": "MIC", "setting": "[2]", "value": 32, "unit": "µg/mL"},
      {"measurement": "MIC", "setting": "[3]", "value": 128, "unit": "µg/mL"},
      {"measurement": "MIC", "setting": "[4]", "value": 8, "unit": "µg/mL"}
    ]},
    {"smiles": "COc1cccc(-c2ccn(-c3ccc(NC(=O)CN4CCN(c5cc6c(cc5F)c(=O)c(C(=O)O)cn6C5CC5)CC4)cc3)n2)c1", "values": [
      {"measurement": "MIC", "setting": "[2]", "value": 4, "unit": "µg/mL"},
      {"measurement": "MIC", "setting": "[3]", "value": 32, "unit": "µg/mL"},
      {"measurement": "MIC", "setting": "[4]", "value": 1, "unit": "µg/mL"}
    ]},
    {"smiles": "CC/C(=C(\\c1ccccc1)c1ccc(OCCN(C)C)cc1)c1ccccc1", "note": "[TAMOXIFEN]", "values": [
      {"measurement": "CC50 at 48 h", "setting": "[6]", "value": 3.7, "unit": "µg/mL"}
    ]},
    {"smiles": "O=C(O)c1cn(C2CC2)c2cc(N3CCNCC3)c(F)cc2c1=O", "note": "[CIPROFLOXACIN]", "values": [
      {"measurement": "MIC", "setting": "[5]", "value": 2, "unit": "µg/mL"},
      {"measurement": "MIC", "setting": "[3]", "value": 0.06, "unit": "µg/mL"},
      {"measurement": "MBIC50", "setting": "[7]", "value": 1.06, "unit": "µg/mL"},
      {"measurement": "MIC", "setting": "[4]", "value": 0.25, "unit": "µg/mL"}
    ]}
  ]
}
